Structures are written as SMILES.

This is an account of results in ChEMBL document CHEMBL4513216, “Probing the Open Global Health Chemical Diversity Library for Multistage-Active Starting Points for Next-Generation Antimalarials” (ACS Infect Dis, 2020).

The nature of the data set: Toxicity liver stage against HepG2, at 10uM. In kind it is cell-based. The arrangement: test concentration 10 uM, cell line HepG2-A16-CD81EGFP. The note with it: human, HepG2-A16-CD81EGFP cells; read-out: INHIBITION
Put shortly:
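Uninfected HepG2-A16-CD81EGFP cells, 3 × 10^3 per well, 1536-well, plated on prespotted compound at 10 μM final, parasite-free screening media added to match infected plates; puromycin 10 μM positive, DMSO 0.5% negative; run in parallel with 48 h PbLuc assay at 37 °C, 5% CO2; viability by CellTiter-Glo luminescence, normalized to controls.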

Turning to `c1cc(CO[C@H]2CC[C@H]3[C@H]2OCCN3Cc2nccs2)ccn1`, the cytotoxicity at 10 µM was -109%.
Next, `CC(=O)Nc1nc(C(=O)N2CCC(Nc3cccnn3)CC2)cs1`: -4.67%.
As for `Cc1n[nH]c(C)c1CN1CCC(c2cc(C(C)C)n[nH]2)CC1`, the cytotoxicity at 10 µM is -6.88%.
For `Cc1n[nH]c(CN2CCN(C(=O)C3CCC3)[C@@H]3CS(=O)(=O)C[C@@H]32)n1`, the cytotoxicity at 10 µM was -10.8%.
With `Cc1cc(C)cc(OCCN(C)Cc2ccc(S(=O)(=O)N(C)C)o2)c1`, the cytotoxicity at 10 µM worked out at 8.2%.
Turning to `O=C(CN1CCOc2ccccc2C1)NCc1cc2n(n1)CCNC2`, the cytotoxicity at 10 µM was 1.03%.
In the case of `CSc1ccc2cc(CN(C)CCO)c(=O)[nH]c2c1`, the cytotoxicity at 10 µM turned out to be 5.76%.
Next, `CS(=O)(=O)NCCNCc1ccc(Br)s1`: -3.04%; `OC1(CNCCCN2CCc3ccccc32)CCNC1` (configuration not stated): 11.5%; `Cc1cc(C(N)=O)ccc1NC(=O)N1CCN(c2cccs2)CC1`: 10.1%.
In the case of `CCC(CC)NCC(c1ccccn1)N1CCOCC1` (configuration not stated), the cytotoxicity at 10 µM is -44.8%.
Next, `O=C1COC2(CCN(c3ncccn3)CC2)CN1`: 12.9%; `CN1CCN(C(=O)c2csnn2)c2ccccc21`: -1.15%; `CCn1c(C)nnc1SCCNc1nc(C)nc2ncccc12`: 0.194%.
Next, `O=C(c1ccccc1OCC1CC1)N1CCCC(n2ccnc2)C1` (configuration not stated): -1.8%; `CN(C)S(=O)(=O)CCCN1CCc2c(ncn2C2CC2)C1`: -10.5%; `CC(C)c1n[nH]c(C(=O)Nc2ccnn2C(C)C)c1Br`: 13.8%.
Next, `CC1=Nc2c(c(O)nn2C2CCOCC2)C(c2cccnc2)S1` (configuration not stated): 5.11%; `CCOc1nc2cccnc2n(CC(=O)NCCOC)c1=O`: -7.84%.
For the compound `Cc1ccc(NC(=O)Cc2cnc3n(C)c(=O)[nH]c(=O)n23)cc1`, the cytotoxicity at 10 µM turned out to be 8.24%.
Turning to `CC(C(=O)N1CCC(c2[nH]ncc2-c2ccccc2)CC1)n1cncn1` (configuration not stated), the cytotoxicity at 10 µM was -0.815%.
`CN(Cc1nc(C2CC2)no1)C1CCS(=O)(=O)C1` (configuration not stated): the cytotoxicity at 10 µM came to 13.2%.
Next, `CCc1nnc(N2C[C@@H](CN(C)CCO)[C@@H](CO)C2)s1`: -5.61%.
Next, `COc1cc(N2CC[C@@H]3O[C@@H](C(=O)NCCN(C)C)C[C@@H]32)ncn1`: 0.588%.
Next, `CCC[C@@H]1CN(Cc2nnc(-c3cccnc3)o2)C[C@H]1NC(C)=O`: -4.89%; `COCC(=O)NC1CC2(CCN(CCF)CC2)Oc2ccccc21` (configuration not stated): -0.864%.
As to `CN1CCN(C(=O)COCc2nc(-c3ccncc3)no2)CC1`, the cytotoxicity at 10 µM is 14.6%.
Regarding `CC(C)(C)OC(=O)N1CC(=O)N(Cc2ccco2)CC(O)C1` (configuration not stated), the cytotoxicity at 10 µM is 4.11%.
Take `CN(CC(=O)NC(C)(C)C)Cc1cccc2c1OCCO2`: the cytotoxicity at 10 µM was -26.5%.
With `O=C(Cc1csc(-c2ccco2)n1)N1CCN(CCO)CC1`, the cytotoxicity at 10 µM was -0.337%.
Consider `Cc1nnc2n1CCN(C(C)c1nnc(-c3cccs3)o1)C2` (configuration not stated), for which the cytotoxicity at 10 µM is -11.2%.
Regarding `CN(C)C(C(=O)N1CCCC1)c1ccccc1F` (configuration not stated), the cytotoxicity at 10 µM is 7.35%.
Take `CCn1nc(C(C)C)cc1C(=O)N1CC(OCc2ccccc2F)C1`: the cytotoxicity at 10 µM is -4.62%.
With `O=C(CCN1CCCCCC1c1ccco1)N1CCOCC1` (configuration not stated) the figure was 6.14%.
Next, `O=C(C1CC1)N1CCC2(CC1)CNc1ccc(F)cc12`: 11%.
Next, `CNC(=O)CN1CCO[C@H]2CN(C(=O)C3CC3)C[C@H]21`: 7.52%; `CC1(C)Cc2ccccc2-c2nc(NCCO)[nH]c(=O)c21`: -5.46%; `Cc1csc(C(=O)N2CCC(S(C)(=O)=O)CC2)c1`: 2.7%.
Take `O=C(O)c1ccnc(-c2ccnc(NCCc3nc4c(s3)CCC4)n2)c1`: the cytotoxicity at 10 µM was -4.23%.
In the case of `Cc1cc(C)cc(CCC(=O)N2CCN(c3cc(C)nc(N)n3)CC2)c1`, the cytotoxicity at 10 µM is -38.7%.
For `COCCN1CCN(Cc2cnc(C3(C)CCCCO3)nc2)CC1` (configuration not stated), the cytotoxicity at 10 µM was 1.16%.
With `CCN(C)C(=O)c1ccc(N(C)Cc2cc(-c3cccnc3)no2)nc1` the figure was -7.21%; with `O=S(=O)(Cc1ccc(F)cc1F)NCCOc1cccnc1`, -45.9%.
With `Cc1cccc(OCC2CCCN(C(=O)CCn3ccccc3=O)C2)c1` (configuration not stated) the figure was -0.987%; with `CS(=O)(=O)NC(=O)c1ccn(-c2ccc(Cl)c(Cl)c2)n1`, 6.96%.
For the compound `COc1c(CNC2CCOc3c(Cl)cccc32)c(C(C)C)nn1C` (configuration not stated), the cytotoxicity at 10 µM stood at 2.25%.
With `CCNC(=O)C1CCCN1S(=O)(=O)c1sc(=O)[nH]c1C` (configuration not stated) the figure was 1.34%; with `CN(C)C(=O)[C@@H]1C[C@@H]2CCN(Cc3ccncc3)C[C@@H]2O1`, 6.36%; with `Cc1nc(CNCC2CNc3ccnn3C2)cs1` (configuration not stated), -8.71%.
Regarding `Cc1noc(C)c1CNS(=O)(=O)N(C)Cc1ccc(Cl)cc1`, the cytotoxicity at 10 µM is 11.2%.
Consider `CCc1nc(NC(=O)N(C)Cc2ccoc2)nn1C`, for which the cytotoxicity at 10 µM amounted to 0.79%.
With `O=C(CC1CC1)N1CCn2cc(Cn3cncn3)nc2C1` the figure was -8.87%; with `O=C1CCC(C(=O)N2CCOC(Cc3cccc4ccccc34)C2)=NN1` (configuration not stated), -3.86%.
With `CC(C)n1cnnc1CN(C)C(=O)C1CCCN(C2CCN(C)CC2)C1` (configuration not stated) the figure was -1.26%; with `CCN1CC(C)(C)CN(C(=O)CCc2ccccc2)CC1=O`, 0.305%; with `Fc1ccccc1OCCc1cc(C2CCNC2)n[nH]1` (configuration not stated), -26.8%.
On to `COCc1nc(NC(C)Cc2cc(C)n[nH]2)c2cnn(C)c2n1` (configuration not stated), for which the cytotoxicity at 10 µM is -10%.
On to `CN1CC(=O)N(c2ccccc2)Cc2c(NC3CC3)ncnc21`, for which the cytotoxicity at 10 µM came out at 6.86%.
With `CCCc1nc(C(=O)N(C)Cc2cc(CC)no2)cs1` the figure was 6.75%; with `COc1ccc(CC(=O)N2CCCC2Cn2cc(C)cn2)c(OC)c1` (configuration not stated), -18%; with `O=C(Nc1cccc(F)c1)C1CCCN1c1nccs1` (configuration not stated), -4.72%.
For the compound `CC(C)NC(=O)N1CCc2onc(C(=O)NCCN(C)C)c2C1`, the cytotoxicity at 10 µM turned out to be 0.0529%.
Next, `Cc1c(C(=O)N2CCC(O)(CN(C)C)C2)c2ccccc2n1C` (configuration not stated): 3.49%; `CCc1nc(C2CCCN2Cc2nc3ccccc3o2)no1` (configuration not stated): 3.06%; `Cc1csc(NC(=O)CN(C)CCOc2cccc(F)c2)n1`: 0.115%.
With `Cc1csc2c(N3CCC(NCCCc4ccncc4)CC3)ncnc12` the figure was -1.54%; with `C=C(C)CNc1ccc(C(=O)N(CC)Cc2nccn2C)cn1`, -9.36%; with `Cn1c(C(F)(F)F)nn(CCNC(=O)CSCc2ccccc2)c1=O`, -24%.
With `COc1cc(N2C[C@H](C(=O)NCC3CC3)[C@@H]3CCO[C@@H]3C2)ncn1` the figure was 2.87%.
`CCOCCn1nc(C)cc1C(=O)N1CCOCC(CO)C1` (configuration not stated): the cytotoxicity at 10 µM was -20%.
Consider `Cc1n[nH]cc1CNC(C(=O)N1CCCCC1)c1ccccc1` (configuration not stated), for which the cytotoxicity at 10 µM was found to be 8.37%.
For the compound `Cc1nn(C)c(N(C)C)c1CNCCOc1ccc2c(c1)OCO2`, the cytotoxicity at 10 µM is -1.34%.
Next, `Cc1nc(-c2ccc(S(=O)(=O)N3CCSC3)cc2)co1`: 17.2%.
Turning to `CC1CN(C(=O)c2cccc(OCc3cscn3)c2)CCO1` (configuration not stated), the cytotoxicity at 10 µM was -9.86%.
On to `COc1cc(CN2CCC(O)(c3ccc(C)cn3)CC2)cc(Cl)c1OC`, for which the cytotoxicity at 10 µM is -132%.
As for `CCOCC1CN(C(=O)c2ccnnc2)Cc2cnn(C)c21` (configuration not stated), the cytotoxicity at 10 µM was determined as 7.07%.
For `O=C1CCC2(CCN(Cc3cc(F)ccc3Cl)CC2)CN1C1CCCC1`, the cytotoxicity at 10 µM stood at 53.1%.
With `CN(Cc1cnccn1)c1cncc(Br)c1` the figure was -8.46%; with `CN1CCCC1c1cncc(C(=O)NCC2CC2)n1` (configuration not stated), -8.41%.
Consider `COc1cc2c(cc1CNCc1cccnc1-n1cccn1)OC(C)C2` (configuration not stated), for which the cytotoxicity at 10 µM is 4.6%.
Take `Cc1nc(C)n(CC2CCCN(CCC(=O)N3CCCCC3)C2)n1` (configuration not stated): the cytotoxicity at 10 µM amounted to 3.9%.
With `CC(C)c1cc(C(=O)N2CCCN(Cc3ccccc3)CC2)n[nH]1` the figure was -5.41%.
Next, `Cc1ccc(-c2cn[nH]c2C2CCCN(c3cc(N)ncn3)C2)cc1` (configuration not stated): 55.4%; `O=C(c1cccnc1)N1Cc2nccn2CC(COc2cccnc2)C1` (configuration not stated): 4.01%.
For `Cc1ccc(NC2CCN(C(=O)c3cccc4c3ccn4C)CC2)nn1`, the cytotoxicity at 10 µM was -17.3%.
With `CCC1(CO)CCN(C(=O)c2cc(COc3ccccc3F)[nH]n2)CC1` the figure was 4.45%; with `Cn1c(N2CC[C@H](O)C2)nc2cc(C(N)=O)ccc21`, 5.83%.
Next, `CSCC(C)(O)CNc1cccc(F)c1C#N` (configuration not stated): 0.462%; `Cc1cc(C)nc(N2CCC(c3cc(CCO)[nH]n3)C2)n1` (configuration not stated): 4.15%; `COc1ccc(C2CCCN2c2ccc(C#N)cn2)c(OC)c1` (configuration not stated): -3.42%.
As for `CC(C)c1nc(C2CCCN2CCN2CCCCC2)no1` (configuration not stated), the cytotoxicity at 10 µM was -4.58%.
With `Cc1cccc(CN2CCCn3c(nnc3Cn3cccn3)C2)n1` the figure was -0.124%; with `Cc1ccc(C(=O)N2CC[C@@H]3CN(C4CCOCC4)CCO[C@@H]3C2)o1`, -121%.
Next, `CC(C)c1noc(CCNC(=O)NCC2Cc3ccccc3O2)n1` (configuration not stated): 7.4%; `CN(C)c1nc(N)nc(CN2CCCC2c2cccs2)n1` (configuration not stated): 5.21%; `Cc1ccccc1Oc1ncccc1CNS(=O)(=O)N(C)C`: -4.09%.
In the case of `CC1CCN(S(=O)(=O)N2Cc3ccccc3C[C@H]2C(N)=O)CC1`, the cytotoxicity at 10 µM is -6.64%.
